The source of these data is ChEMBL document CHEMBL2034911, “Carbazole alkaloids from the stems of Clausena lansium” (J Nat Prod, 2012).

Holding throughout (assay type): functional, cell-based
For assay [1], the system named is PC-12. Description: Neuroprotective activity in rat PC12 cells assessed as inhibition of serum starvation-induced cell death after 24 hrs by MTT assay. An outline of the steps: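 Serum-withdrawal model: PC12 cells (5000/well) were pre-grown 24 h in DMEM with 5% FBS and 5% equine serum, then moved to plain DMEM. Compound (DMSO stock, >1000-fold dilution) was added at the same time, in triplicate, and cells were incubated 24 h at 37 °C, 5% CO2. MTT was added for 4 h, formazan dissolved in DMSO, and A570 read. ANOVA with Newman–Keuls test.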

For assay [2], the system named is PC-12. Description: Neuroprotective activity in rat PC12 cells assessed as inhibition of SNP-induced cell death at 10 uM incubated 24 hrs post SNP-challenge for 24 hrs by MTT assay. The method, boiled down: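 PC12 cells were grown in DMEM with 5% FBS and 5% equine serum and seeded at 5000 cells/well for 24 h. Medium was switched to basic medium with 350 μM SNP for 24 h, with compound (DMSO stock, >1000-fold dilution) added at the same time, in triplicate. MTT was added for 4 h, formazan dissolved in DMSO, and A570 read. ANOVA with Newman–Keuls post hoc test.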

Assay [3] relates to PC-12. In words: Neuroprotective activity in rat PC12 cells assessed as inhibition of amyloid beta(25 to 35)-induced cell death at 10 uM incubated 48 hrs […] by MTT assay. The method, boiled down:
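PC12 cells were grown in DMEM with 5% FBS and 5% equine serum and seeded at 5000 cells/well for 24 h. Basic medium with 15 μM Aβ25−35 was applied for 48 h, with compound (DMSO stock, >1000-fold dilution) co-added, in triplicate. Viability was measured by MTT (4 h), formazan dissolved in DMSO, and absorbance read at 570 nm. ANOVA/Newman–Keuls.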

Activity calls are given as the source filed them. The calls are words filed in the database; no cut-off is given here.

As for `COc1ccc2[nH]c3cc(OC)c(C=O)cc3c2c1`, the outcome with PC-12 [1], with PC-12 [2] and in the assay with PC-12 [3] was inactive.

`COC(=O)c1ccc2[nH]c3ccc(OC)cc3c2c1`: the outcome in the assay on PC-12 [1] and with PC-12 [3] was inactive. Further, the outcome with PC-12 [2] was Active.

For `COc1c2c(cc3c1[nH]c1ccccc13)[C@H]1O[C@@H](C2)C(C)(C)O1`, the outcome with PC-12 [1] was inactive. For the same compound, the result in the assay with PC-12 [2] and in the assay with PC-12 [3] was Active.

For the compound `COc1cc(C=O)cc2c1[nH]c1ccccc12`, the outcome in the assay with PC-12 [1] was inactive. For the same compound, the result in the assay with PC-12 [2] and in the assay on PC-12 [3] was Active.

`CC(C)=CCc1c(C=O)cc2c([nH]c3ccccc32)c1O`: the outcome in the assay on PC-12 [1] and in the assay with PC-12 [2] was inactive. Further, in the assay with PC-12 [3], the result was Active.

With `COc1c2c(cc3c1[nH]c1ccccc13)C(=O)C[C@@H]2O`, the outcome with PC-12 [1], in the assay on PC-12 [2] and with PC-12 [3] was inactive.

For `COc1cc2c(cc1O)[nH]c1cc(O)c(C=O)cc12`, in the assay on PC-12 [1], the outcome was inactive. In addition, the result in the assay on PC-12 [2] and in the assay with PC-12 [3] was Active.

With `CC(C)=CCc1c(C=O)cc(O)c2[nH]c3ccccc3c12`, the result with PC-12 [1], with PC-12 [2] and in the assay on PC-12 [3] was inactive.

For `O=Cc1ccc2[nH]c3ccccc3c2c1`, the outcome in the assay on PC-12 [1], in the assay on PC-12 [2] and with PC-12 [3] was inactive.

With `COc1c2c(cc3c1[nH]c1ccccc13)[C@H]1O[C@@H]([C@H]2O)C(C)(C)O1`, the outcome in the assay with PC-12 [1], with PC-12 [2] and in the assay on PC-12 [3] was inactive.

For the compound `COc1ccc2[nH]c3ccc(C=O)cc3c2c1`, the outcome in the assay on PC-12 [1], in the assay on PC-12 [2] and in the assay on PC-12 [3] was inactive.

With `COc1c2c(cc3c1[nH]c1ccccc13)C(=O)O[C@@H]2[C@H](O)C(C)(C)O`, the outcome in the assay with PC-12 [1], with PC-12 [2] and in the assay with PC-12 [3] was inactive.

Consider `COc1cc2c(cc1O)[nH]c1c(CC=C(C)C)c(O)c(C=O)cc12`, for which the outcome in the assay with PC-12 [1] and in the assay with PC-12 [2] was inactive. The result in the assay with PC-12 [3] was Active.

`COc1c2c(cc3c1[nH]c1ccccc13)C(=O)C(=C(C)C)C2`: the result in the assay on PC-12 [1], with PC-12 [2] and in the assay on PC-12 [3] was inactive.

As to `COc1c2c(cc3c1[nH]c1ccccc13)C(=O)O[C@H](C(C)(C)O)[C@H]2O`, the result with PC-12 [1], in the assay with PC-12 [2] and in the assay on PC-12 [3] was inactive.

Take `COc1ccc2[nH]c3c4c(c(C=O)cc3c2c1)OC(C)(C)C=C4`: the outcome in the assay with PC-12 [1] and in the assay on PC-12 [3] was inactive. In the assay on PC-12 [2], the outcome was Active.

Regarding `COc1ccc2[nH]c3c(O)cc(C=O)cc3c2c1`, the outcome in the assay with PC-12 [1] and with PC-12 [3] was inactive. In addition, the outcome in the assay with PC-12 [2] was Active.
